CHOP UPR activ: activators of apoptotic CHOP UPR arm, primary screen, cell-based, CHO-CHOP luciferase reporter, luminescence, uHTS. activation, % at 10 µM. UPR activation; percent of tunicamycin response over DMSO baseline. 0.34% of 330,000 active. AID 449763, 2010;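 active = at 10 µM dose, activation of 40% or more, normalized to positive control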;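 also: 100% = tunicamycin at 10 µg/mL and 0% = DMSO alone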
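Evaluation: % reporter activation, DMSO baseline versus tunicamycin full activation; System: CHO-CHOP luciferase reporter cell line; Input: 500 cells/well; Incubation: 6 h compound treatment, 37 °C; Measured by: Steady-Glo luciferase luminescence; Dosing: one dose, 10 µM in 0.5% DMSO; Buffer or medium: F12 medium, 10% FBS; Benchmarks: positive tunicamycin 10 µg/mL, negative DMSO alone.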
UPR XBP1 act: activators of adaptive XBP1 UPR arm, primary screen, cell-based, CHO-XBP1 luciferase reporter, luminescence, uHTS | 0.33% of 330,000 active | activation, % at 20 µM | AID 463104, 2010 | IRE1-XBP1 UPR activation; percent of tunicamycin response, DMSO as zero;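 active = versus positive control, 20 µM dose yields 30% or more activation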;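 also: 100% = tunicamycin at 10 µg/mL and 0% = DMSO only wells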
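Material: CHO cell line with stable XBP1 luciferase reporter; schedule: 16-18 h cell attachment at 37 °C, then 6 h compound exposure; signal: glow luminescence from Steady-Glo reagent; medium: serum-containing F12 medium, 10% FBS; benchmarks: tunicamycin 10 µg/mL and vehicle-only wells; read-out: percent activation relative to tunicamycin reference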
CHOP inhibitor: inhibitors of CHOP promoter induction, primary screen, cell-based, unfolded protein response, luciferase reporter | CHO-K1 CHOP-promoter luciferase, tunicamycin-induced, 15-18 h | inhibition, % at 10 µM | 3.8% of 220,000 active | AID 2732, 2010;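 active = compounds that reduced the stress-induced luciferase reporter signal by more than about 70% of percent inhibition, limit read from the data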;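 also: 0% = tunicamycin plus vehicle and 100% = wells without tunicamycin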
GAA850 FXN act: FXN promoter activators, primary screen, cell-based, luciferase luminescence, HEK293 lucGAA850; HEK293 lucGAA850 FXN promoter luciferase reporter, 24 h; percent of 10 µM SAHA response; activation, % at 6 µM; 0.56% of 360,000 active;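 active = activation above the average of all compounds screened plus 3 SD, cutoff fixed separately per campaign, cut at about 7.5% in these data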;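 also: 0% = DMSO wells and 100% = 10 µM SAHA wells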
GAA30 FXN cntr: GAA30 FXN promoter activators, confirmation, counter-screen for GAA850 frataxin promoter activator project, cell-based, luminescence, HEK293, lucGAA30, triplicate; shares compounds with GAA850 FXN act; HEK293 lucGAA30 FXN promoter luciferase, 24 h; DMSO = 0%, 5 µM ipriflavone = 100%; activation, % at 6 µM; 66% of 1,900 active; AID 588350, 2011;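 active = mean activation above the mean of solvent-only control wells plus 3 SD, cut at about 22% in these data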;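 also: counterscreen of GAA850 promoter hits where activity marks nonselective or luminescence artifacts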
GAA850 confirm: FXN GAA850 promoter activators in reporter cells, confirmation, cell-based, luminescence, HEK293 lucGAA850, triplicate | activation, % at 6 µM | HEK293 lucGAA850 FXN promoter luciferase reporter, 24 h; 100% = activation by SAHA | shares compounds with GAA850 FXN act | 86% of 1,900 active;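 active = mean activation above a set limit taken from the primary screen, cut at about 8% in these data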;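 also: 0% = DMSO wells and 100% = 10 µM SAHA wells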
* hit, by the source's call; . = not tested or not shown. The full list was thinned out, with hits kept by preference.

SMILES	CHOP UPR activ	UPR XBP1 act	CHOP inhibitor	GAA850 FXN act	GAA30 FXN cntr	GAA850 confirm
O=C(COC(=O)c1cccnc1)c1ccc(Cl)cc1	4	1	0	11*	22*	5
O=C(Nc1cccc(C(F)(F)F)c1)C(=O)N1CCCCC1	2	0	0	8.1*	53*	21*
Cc1ccccc1-c1ccc(C(=O)Nc2cccc(F)c2)o1	0	3	10	7.7*	57*	17*
C#CCn1cc2c(c1-c1ccccc1)c(=O)n(C)c(=O)n2C	.	.	.	3	.	.
Cc1cccc(/C=N/NC(=O)c2cccc(NC(=O)c3ccccc3)c2)n1	0	-2	.	1	.	.
CCc1ncc(C(O)c2ccc(Cl)cc2)n1Cc1ccccc1 (configuration not stated)	.	.	.	0	.	.
COC(=O)[C@]12C(=O)C(C)=C(O)[C@@]1(C)C(C)=CC1[C@@]34CC[C@@H](OC(C)=O)C(C)(C)C3C(C[C@]12C)OC4=O (some centres not stated)	1	1	-6	8.8*	4	3
Fc1ccc(Nc2ccnc(Nc3ccc(F)cc3)n2)cc1	7	1	20	8.4*	107*	34*
Cc1cccc(/C=N/NC(=O)c2cccc(Cl)c2)n1	7	6	.	7.6*	-66	-16
CCOc1ccc(S(=O)(=O)N2CCOCC2)cc1NC(=O)CCN1C(=O)NC2(CCCC2)C1=O	.	.	.	-1	.	.
O=C(COC(=O)c1cccnc1)c1ccc(Cl)c(Cl)c1	-4	-2	-2	1	.	.
C[C@H]1CN([C@@H](C)CO)C(=O)c2cc(Br)cnc2O[C@@H]1CN(C)C(=O)c1ccncc1	.	.	.	0	.	.
CCN(CC)c1ccc(C2=NNC(=O)CC2C)cc1[N+](=O)[O-] (configuration not stated)	2	1	30	6	.	.
O=[N+]([O-])c1ccccc1N/N=C/c1cccc(O)c1O	11	-1	71*	12*	40*	26*
O=C(N/N=C/C(Br)=C/c1ccccc1)C1CC1	3	10	9	8.2*	81*	31*
O=[N+]([O-])c1ccccc1N/N=C\c1ccccc1Cl	4	-1	-1	4	.	.
Nc1c(N(CCCO)C(=O)CCCN2C(=O)c3cccc4cccc(c34)C2=O)c(=O)[nH]c(=O)n1Cc1ccccc1	.	.	.	0	.	.
COCC#Cc1cnc2c(c1)C(=O)N([C@H](C)CO)C[C@H](C)[C@@H](CN(C)S(=O)(=O)c1ccccc1)O2	.	.	.	-1	.	.
COc1ccc(C(C)NC(=O)C2C(=O)NC3(C)CC2c2ccccc2O3)cc1 (configuration not stated)	-1	1	8	2	.	.
COc1cc(/C=C/C(=O)OCC(=O)c2ccc[nH]2)ccc1O	.	.	.	1	.	.
CCCNC(=O)C1(C)CCCN(C(=O)c2cc(F)ccc2C)C1 (configuration not stated)	.	.	.	2	.	.
O=C(Nc1ccccn1)C(c1ccccc1)c1ccccc1	.	.	.	-4	.	.
FC(F)(F)c1cccc(NC(=S)N2CCCCCC2)c1	0	-6	48	1	.	.
O=C(c1cc(C2CCCCN2S(=O)(=O)Cc2ccccc2)on1)N1CCOCC1 (configuration not stated)	.	.	.	2	.	.
CN(C)c1ccc(/C=C/c2nnnn2-c2ccccc2)cc1	6	-1	-16	8.3*	125*	38*
SMILES	CHOP UPR activ	UPR XBP1 act	CHOP inhibitor	GAA850 FXN act	GAA30 FXN cntr	GAA850 confirm
C=CCSc1nnc(-c2cc3c(s2)-c2ccccc2CC3)o1	3	0	-1	8.7*	76*	28*
C[C@@]12C(=O)N(CC3CCCO3)CC(=O)N1[C@H]1c3ccccc3OC[C@@H]1[C@@H]2c1ccccc1 (some centres not stated)	0	-3	.	12*	17	14*
CCOC(=O)c1c(CSc2ccsc2)n(C)c2cc(Br)c(O)c(CN(C)C)c12	2	0	0	7.8*	-5	5
CCOC(=O)C1CCN(C2=NC(=O)/C(=C/c3ccc(OC)c(OC)c3)S2)CC1	2	9	.	4	.	.
O=C(NCCCn1ccnc1)c1cc2cc([N+](=O)[O-])ccc2oc1=O	1	-2	-6	12*	11	7
Cc1ccc(O)c(NC(=O)CCC2CCCCC2)c1	2	-2	.	8.3*	91*	35*
CCOC(=O)c1sc(-c2ccc(Br)cc2)cc1N	4	5	81*	16*	117*	43*
COc1ccc(NC2=C(c3ccc(OC)cc3)C(=O)c3ccccc32)cc1	-1	3	47	0	.	.
COc1ccc(N2C(=O)C3C(C2=O)C(C(=O)c2ccc(Cl)cc2)N2CCCC32)cc1 (configuration not stated)	-1	-2	-1	8.4*	11	4
O=C(N/N=C/C(Br)=C\c1ccccc1)c1ccc2nc[nH]c2c1	6	-1	-7	8.5*	38*	19*
COc1ccc(C2=C(N)c3ccccc3C2=O)cc1	4	3	-20	7.7*	102*	33*
CC(=O)c1ccc(N2C(=O)C3C(C2=O)C(C(=O)c2ccc(Cl)cc2)N2CCCC32)cc1 (configuration not stated)	.	.	10	.	.	.
Cc1cc(N/C=C\c2nnnn2-c2ccccc2)no1	6	0	22	2	.	.
CCOC(=O)c1c(CSc2ccc(C)cc2)n(C)c2cc(Br)c(O)c(CN(C)C)c12	1	1	14	11*	14	15*
COc1ccc(NC(=O)C2C(=O)NC3(C)CC2c2ccccc2O3)cc1 (configuration not stated)	-1	15	13	13*	21	7
CCN(C(=O)c1ccco1)c1nc(-c2ccc(OC)cc2)cs1	9	5	.	8.3*	110*	37*
CN1CC(=O)N2[C@H]3c4ccccc4OC[C@@H]3[C@H](c3ccccc3)[C@]2(C)C1=O	-1	2	.	0	.	.
COc1ccc(C(CC(=O)c2ccc(C)cc2)C(C#N)C#N)cc1OC (configuration not stated)	2	1	-23	8.0*	39*	38*
COC(=O)c1c(-c2ccccc2)csc1NC1=NS(=O)(=O)c2ccccc21	4	1	-47	8.9*	125*	43*
Cc1cccc2nc(COc3ccc4ccccc4c3Br)cn12	5	1	55	12*	134*	48*
O=C(NCc1cccc(Cl)c1)C1Cc2c(-c3ccccc3Oc3ccccc3)ccnc2O1 (configuration not stated)	.	.	.	-1	.	.
CCOc1ccc(C(C)=O)cc1COC(=O)c1ccccc1C(=O)N(C)Cc1ccccc1	1	-2	.	9.5*	16	15*
